# Measured values gathered from unrelated publications.
# Protocols differ between the studies behind these lines.
# Target: Adenosine receptor A2a (ADORA2A, Homo sapiens, UniProt P29274)
# Effect on: ligand displacement
# Technique: radioligand
SMILES,conditions,Ki [nM]
C=CN1CCCn2c1nc1c2c(=O)n(C)c(=O)n1C,cell membranes,> 10000
CNC(=O)[C@@]12C[C@@H]1[C@@H](n1cnc3c(NCc4cccc(C#CCCCCCc5cn(-c6ccc(F)c(N)c6)nn5)c4)nc(Cl)nc31)[C@H](O)[C@@H]2O,cell membranes,550
CNC(=O)c1csc(Nc2cccc(C)n2)n1,cell membranes,7100
C#CCCCCC(=O)NCCNC(=O)COc1ccc(-c2nc3c([nH]2)c(=O)n(CCC)c(=O)n3CCC)cc1,cell membranes,23.2
CCNC(=O)C1OC(n2cnc3c(N)nc(NN=CC4CCC=CO4)nc32)C(O)C1O (centres unmarked),,23.3
c1coc(-c2nc3cc(CCN4CCCCC4)ccc3o2)c1,cell membranes,7000
OC[C@@]12C[C@@H]1[C@@H](n1cnc3c(N[C@@H](C4CCC4)C4CC4)nc(I)nc31)[C@H](O)[C@@H]2O,,3080
c1ccc2[nH]c(-c3nc4ccccc4[nH]3)nc2c1,cell membranes,140
c1coc(-c2nc3cc(CN4CCCCC4)ccc3o2)c1,cell membranes,19000
Nc1nc(-c2ccccc2)nn1C(=O)CCc1ccccc1,cell membranes,2000
CC(C)CN1CCCn2c1nc1c2c(=O)n(C)c(=O)n1C,cell membranes,930
